Test results reported in paper PMC8742645 (Clinical and Translational Science, 2021).
“And” between values parts separate entries of the source, which are not always exact repeats. Identical values can stand only once. Like-named read-outs stand apart in the source and are kept apart here. Marks after values point to notes of the source that are not given here.

How the values were obtained:
[1] = tested on: Caco-2 cells; test: Caco-2 permeability of remibrutinib; type: in vitro ADME; settings: Caco-2, passive
Method in brief: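 Human Caco-2 cell system, also used to test the compound as a substrate of ATP-binding cassette efflux transporters (P-gp). Passive apparent permeability (Papp, cm/s) was taken from these experiments to predict the fraction absorbed (Fa) in the PBPK model.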

[2] = molecular target: P-gp (Homo sapiens, UniProt P08183); test: Efflux transporter substrate assessment in Caco-2 cells; type: in vitro ADME
[3] = tested on: hepatic uptake transporters; test: Cellular uptake in suspensions of cryo-preserved human hepatocytes; type: in vitro ADME; settings: suspended human hepatocytes
[4] = tested on: human liver microsomes; test: Oxidative metabolism kinetics in pooled HLM; type: in vitro ADME
[5] = molecular target: CYP3A4 (Homo sapiens, UniProt P08684); type: in vitro ADME
[6] = molecular target: CYP2C19 (Homo sapiens, UniProt P33261); test: Recombinant human CYP enzyme kinetics; type: in vitro ADME
[7] = molecular target: CYP3A5 (Homo sapiens, UniProt P20815); test: Recombinant human CYP enzyme kinetics; type: in vitro ADME
[8] = molecular target: T1, CYP2B6 (Homo sapiens, UniProt P20813); test: Recombinant human CYP enzyme kinetics; type: in vitro ADME
T1 sequence (P20813 1-491): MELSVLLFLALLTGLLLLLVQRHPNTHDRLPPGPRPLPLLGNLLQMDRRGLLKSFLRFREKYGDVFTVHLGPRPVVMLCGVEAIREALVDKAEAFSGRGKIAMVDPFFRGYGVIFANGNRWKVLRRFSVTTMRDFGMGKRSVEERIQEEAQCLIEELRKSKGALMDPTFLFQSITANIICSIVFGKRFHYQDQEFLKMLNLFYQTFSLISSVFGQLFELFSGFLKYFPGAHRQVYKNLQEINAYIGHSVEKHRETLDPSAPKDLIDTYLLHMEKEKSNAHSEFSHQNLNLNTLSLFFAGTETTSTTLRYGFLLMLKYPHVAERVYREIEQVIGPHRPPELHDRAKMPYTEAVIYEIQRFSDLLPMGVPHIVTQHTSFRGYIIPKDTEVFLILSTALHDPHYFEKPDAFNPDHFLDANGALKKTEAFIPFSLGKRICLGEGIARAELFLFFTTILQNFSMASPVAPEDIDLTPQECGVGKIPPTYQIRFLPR

[9] = tested on: CYP3A4/5; test: Correlation analysis with HLM from 16 individual donors; type: in vitro ADME, human
[10] = type: in vivo, human; settings: for Vd: 100 µg; for half-life / Tmax: whole blood; for half-life: t 1/2, arithmetic mean; for Tmax: po
Method in brief: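 Healthy adults, open-label single-sequence three-period crossover. Oral doses: 50 mg alone (day 3, 1 h after 240 ml 10% glucose), 20 mg 1 h after 240 ml grapefruit juice, and 20 mg 1 h after the second ritonavir 100 mg dose. Stable-isotope-labelled i.v. microtracer 100 µg given 2 h post-oral in periods 1 and 3. Blood measured by LC-MS/MS; dose-normalised; mixed-ANOVA geometric mean ratios.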

[11] = Clinical DDI study: safety; type: in vivo, human
[12] = Single and multiple ascending dose study, observed PK; type: in vivo, human
[13] = DDI trial with CYP450 enzyme substrate cocktail, steady state; ref unpublished data, Schiller, Huth, Schuhler, Drollmann, Kaul, Woessner, et al. 2021; cited from earlier work
[14] = rat in vivo; ref data on file, Novartis; cited from earlier work
[15] = i.v., Period 1 remibrutinib alone day 3, Geo-mean (%CV)
[16] = i.v., Period 3 remibrutinib + ritonavir, Geo-mean (%CV)
[17] = oral, Period 1 alone 50 mg Day 3, Mean (SD)
[18] = oral, Period 2 20 mg + GFJ Day 5, Mean (SD)
[19] = oral, Period 3 20 mg + RTV Day 7, Mean (SD)
[20] = p.o., Period 1 remibrutinib alone, adjusted Geo-mean, 90% CI
[21] = p.o., Period 2 remibrutinib + grapefruit juice, adjusted Geo-mean, 90% CI
[22] = p.o., Period 3 remibrutinib + ritonavir, adjusted Geo-mean, 90% CI
[23] = p.o., grapefruit juice vs alone, Geo mean ratio, 90% CI
[24] = p.o., ritonavir vs alone, Geo-mean ratio, 90% CI

Sequence of CYP3A4 (P08684 whole entry): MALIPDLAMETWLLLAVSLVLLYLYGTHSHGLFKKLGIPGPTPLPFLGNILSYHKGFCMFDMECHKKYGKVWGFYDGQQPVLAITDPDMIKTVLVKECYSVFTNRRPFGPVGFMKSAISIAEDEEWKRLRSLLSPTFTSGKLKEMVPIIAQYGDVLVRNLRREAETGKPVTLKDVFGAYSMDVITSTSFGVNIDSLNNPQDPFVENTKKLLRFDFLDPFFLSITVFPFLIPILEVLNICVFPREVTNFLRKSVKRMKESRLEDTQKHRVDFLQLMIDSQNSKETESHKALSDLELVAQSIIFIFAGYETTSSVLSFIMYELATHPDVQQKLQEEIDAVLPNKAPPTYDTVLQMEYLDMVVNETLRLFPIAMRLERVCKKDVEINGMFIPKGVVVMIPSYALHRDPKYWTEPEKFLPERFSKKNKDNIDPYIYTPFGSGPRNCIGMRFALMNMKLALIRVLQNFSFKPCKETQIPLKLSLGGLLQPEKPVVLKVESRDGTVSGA
Sequence of CYP2C19 (P33261 whole entry): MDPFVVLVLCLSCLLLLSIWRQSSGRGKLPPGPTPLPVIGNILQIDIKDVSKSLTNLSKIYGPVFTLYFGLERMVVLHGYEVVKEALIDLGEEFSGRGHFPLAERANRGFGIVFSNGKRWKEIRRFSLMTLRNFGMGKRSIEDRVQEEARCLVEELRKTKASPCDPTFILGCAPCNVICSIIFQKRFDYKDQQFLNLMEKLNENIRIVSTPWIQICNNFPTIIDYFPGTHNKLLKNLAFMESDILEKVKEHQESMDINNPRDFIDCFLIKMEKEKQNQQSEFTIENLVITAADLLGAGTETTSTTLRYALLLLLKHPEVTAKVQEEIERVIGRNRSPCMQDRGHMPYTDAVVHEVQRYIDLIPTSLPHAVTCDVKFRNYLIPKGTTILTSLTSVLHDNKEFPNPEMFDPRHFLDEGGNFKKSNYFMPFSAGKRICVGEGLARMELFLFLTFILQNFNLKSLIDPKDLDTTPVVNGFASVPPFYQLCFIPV
Sequence of P-gp (P08183 whole entry): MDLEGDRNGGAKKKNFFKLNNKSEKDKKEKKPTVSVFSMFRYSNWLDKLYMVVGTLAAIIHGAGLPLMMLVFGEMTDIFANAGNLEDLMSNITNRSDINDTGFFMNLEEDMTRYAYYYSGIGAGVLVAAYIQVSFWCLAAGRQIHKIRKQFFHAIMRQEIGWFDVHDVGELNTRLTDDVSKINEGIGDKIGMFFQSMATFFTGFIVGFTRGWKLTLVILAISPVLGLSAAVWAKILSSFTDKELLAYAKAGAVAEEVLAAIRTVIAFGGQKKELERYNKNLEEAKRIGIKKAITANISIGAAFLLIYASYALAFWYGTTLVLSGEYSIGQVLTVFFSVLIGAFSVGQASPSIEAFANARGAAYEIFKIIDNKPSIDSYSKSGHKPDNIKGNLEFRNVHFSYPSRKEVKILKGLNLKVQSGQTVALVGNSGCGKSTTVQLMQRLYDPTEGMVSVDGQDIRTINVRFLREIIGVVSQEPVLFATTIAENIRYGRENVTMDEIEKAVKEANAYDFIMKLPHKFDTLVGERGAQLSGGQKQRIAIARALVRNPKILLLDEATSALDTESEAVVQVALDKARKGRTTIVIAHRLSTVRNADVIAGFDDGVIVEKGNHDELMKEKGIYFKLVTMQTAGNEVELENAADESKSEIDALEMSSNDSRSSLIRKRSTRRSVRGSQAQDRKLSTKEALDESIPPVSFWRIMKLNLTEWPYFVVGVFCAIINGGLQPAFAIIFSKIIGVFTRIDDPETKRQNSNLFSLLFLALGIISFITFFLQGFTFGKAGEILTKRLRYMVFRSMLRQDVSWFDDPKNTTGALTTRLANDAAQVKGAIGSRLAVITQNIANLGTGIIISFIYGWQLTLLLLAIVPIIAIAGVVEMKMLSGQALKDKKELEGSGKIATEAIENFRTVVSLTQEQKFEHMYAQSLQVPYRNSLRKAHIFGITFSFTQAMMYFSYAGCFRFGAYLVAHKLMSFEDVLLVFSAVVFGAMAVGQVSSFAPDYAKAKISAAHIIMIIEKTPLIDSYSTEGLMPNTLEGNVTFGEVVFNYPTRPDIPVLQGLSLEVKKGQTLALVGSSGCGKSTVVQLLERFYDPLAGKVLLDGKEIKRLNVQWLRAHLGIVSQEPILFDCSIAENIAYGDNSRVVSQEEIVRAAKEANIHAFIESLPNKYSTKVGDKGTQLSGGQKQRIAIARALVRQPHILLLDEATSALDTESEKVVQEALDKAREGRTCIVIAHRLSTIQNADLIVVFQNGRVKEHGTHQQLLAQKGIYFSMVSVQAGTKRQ
Sequence of CYP3A5 (P20815 whole entry): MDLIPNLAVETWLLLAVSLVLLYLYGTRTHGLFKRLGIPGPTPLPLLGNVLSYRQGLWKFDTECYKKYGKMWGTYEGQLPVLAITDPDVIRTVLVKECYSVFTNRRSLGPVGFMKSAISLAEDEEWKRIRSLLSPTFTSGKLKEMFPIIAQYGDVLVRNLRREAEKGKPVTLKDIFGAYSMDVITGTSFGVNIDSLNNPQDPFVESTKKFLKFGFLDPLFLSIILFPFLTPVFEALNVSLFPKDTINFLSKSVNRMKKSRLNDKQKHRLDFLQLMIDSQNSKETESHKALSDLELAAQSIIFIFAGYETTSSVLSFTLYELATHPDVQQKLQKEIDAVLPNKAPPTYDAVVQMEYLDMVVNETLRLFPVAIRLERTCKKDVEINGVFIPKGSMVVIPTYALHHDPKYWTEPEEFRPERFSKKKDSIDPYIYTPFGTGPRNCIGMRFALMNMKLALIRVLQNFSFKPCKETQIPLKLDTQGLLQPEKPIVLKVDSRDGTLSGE

C=CC(=O)N(C)CCOc1c(N)ncnc1-c1cc(F)cc(NC(=O)c2ccc(C3CC3)cc2F)c1C [remibrutinib]
passive permeability (Papp) [1]: 16.5 10^-6 cm/s | P-gp substrate [2]: identified as a P‐gp substrate | uptake clearance with inhibitors of hepatic uptake transporters [3]: not affected | apparent intrinsic affinity (Kmapp) [4]: 5.43 µM | maximal rate of metabolism (Vmax) [4]: 560.7 pmol/min/mg protein | Vmax ([5]; CYP3A4): 16.3 pmol/min/pmol CYP | Km ([5]; read-out: Km,u, CYP3A4, unbound): 1.51 µM | fm,CYP (contribution to oxidative hepatic metabolism) [6]: 1% | fm,CYP (contribution to oxidative hepatic metabolism) [7]: 0.8% | fm,CYP (contribution to oxidative hepatic metabolism) [8]: 0.3% | correlation of metabolism rate with CYP3A4/5 activity, R ([9]; midazolam): 0.989 | correlation of metabolism rate with CYP3A4/5 activity, R ([9]; testosterone): 0.986 | F (absolute bioavailability) ([10]; Observed mean): 33.8 ± 11.5% | F inhibited ([10]; Observed mean, bioavailability in the presence of ritonavir): 80.9% and 80.9 ± 11.5% | Fg ([10]; Observed mean, from grapefruit juice AUC ratio): 78.9% and 78.9 ± 15.6% | Fa ([10]; Observed, calculated Fa = F/Fg/Fh): 86.9% and 86.9^e % | Fh ([10]; Observed, calculated Fh = AUCratio,iv/(AUCratio,po * Fg), ritonavir DDI study): 49.3^d % | fm (CYP3A4) ([10]; Observed, from i.v. exposure increase with ritonavir): 40% | CYP3A4-mediated hepatic first-pass metabolism (100%-Fh) ([10]; calculated): 50.7% | product of Fg and Fh ([10]; calculated / clinically determined values): 39% | Vd ([10]; human, blood, intravenous): 0.81 ± 0.22 L/kg | Vd ([10]; human, blood, iv): 63.1 L | clearance ([10]; human, blood, iv, 0.1 mg): 1170 mL/min | systemic CL as share of hepatic blood flow (87 L/h) ([10]; human, in vivo): ~ 80% | half-life ([10]; human, oral, 50 mg, remibrutinib alone): 6.58 h | half-life ([10]; human, oral, with RTV): 12.1 h | half-life ([10]; human, oral, with grapefruit juice): 7.13 h | Tmax ([10]; human, 50 mg, median, remibrutinib alone): 1 h | Tmax ([10]; human, 50 mg, minimum-maximum, remibrutinib alone): 0.5 to 2.5 h | Tmax ([10]; human, median, with RTV): 0.72 h | Tmax ([10]; human, median, with grapefruit juice): 0.73 h | Tmax ([10]; human, minimum-maximum, with RTV): 0.5 to 1.5 h | Tmax ([10]; human, minimum-maximum, with grapefruit juice): 0.5 to 2 h | AUC0-24 h norm by dose [10, 15]: 14.2 (21.8%) h*ng/ml/mg | AUCinf norm by dose [10, 15]: 14.5 (17.9%) h*ng/ml/mg | AUClast norm by dose [10, 15]: 13.9 (22.3%) h*ng/ml/mg | AUC0-24 h norm by dose [10, 16]: 23.8 (31.0%) h*ng/ml/mg | AUCinf norm by dose [10, 16]: 24.8 (33.3%) h*ng/ml/mg | AUClast norm by dose [10, 16]: 23.5 (31.0%) h*ng/ml/mg | AUC0-24 h norm by dose, Ratio period 3 / period 1 ([10]; i.v., ritonavir vs alone): 1.67 | AUCinf norm by dose, Ratio period 3 / period 1 ([10]; i.v., ritonavir vs alone): 1.70 | AUClast norm by dose, Ratio period 3 / period 1 ([10]; i.v., ritonavir vs alone): 1.68 | Cmax norm by dose, Ratio period 3 / period 1 ([10]; i.v., ritonavir vs alone): 0.89 | AUC0-24 h norm by dose [10, 17]: 4.89 ng·h/mL/mg | Cmax norm by dose [10, 17]: 2.77 ng/mL/mg | AUC0-24 h norm by dose [10, 18]: 6.28 ng·h/mL/mg | Cmax norm by dose [10, 18]: 3.27 ng/mL/mg | AUC0-24 h norm by dose [10, 19]: 20.3 ng·h/mL/mg | Cmax norm by dose [10, 19]: 9.00 ng/mL/mg | AUC0-24 h norm by dose [10, 20]: 4.49 (3.83, 5.26) h*ng/ml/mg | AUCinf norm by dose [10, 20]: 4.66 (3.92, 5.54) h*ng/ml/mg | AUClast norm by dose [10, 20]: 4.37 (3.73, 5.13) h*ng/ml/mg | Cmax norm by dose [10, 20]: 2.45 (1.99, 3.02) ng/ml/mg | AUC0-24 h norm by dose [10, 21]: 5.80 (4.95, 6.80) h*ng/ml/mg | AUCinf norm by dose [10, 21]: 5.98 (4.97, 7.19) h*ng/ml/mg | AUClast norm by dose [10, 21]: 5.80 (4.93, 6.81) h*ng/ml/mg | Cmax norm by dose [10, 21]: 3.03 (2.45, 3.75) ng/ml/mg | AUC0-24 h norm by dose [10, 22]: 19.2 (16.4, 22.5) h*ng/ml/mg | AUCinf norm by dose [10, 22]: 20.1 (16.9, 23.8) h*ng/ml/mg | AUClast norm by dose [10, 22]: 19.7 (16.7, 23.1) h*ng/ml/mg | Cmax norm by dose [10, 22]: 8.15 (6.59, 10.1) ng/ml/mg | AUCinf norm by dose, Ratio period 2 / period 1 [10, 23]: 1.28 (1.09, 1.51) | AUClast norm by dose, Ratio period 2 / period 1 [10, 23]: 1.33 (1.19, 1.47) | AUCinf norm by dose, Ratio period 3 / period 1 [10, 24]: 4.31 (3.76, 4.94) | AUClast norm by dose, Ratio period 3 / period 1 [10, 24]: 4.50 (4.05, 4.99) | tolerability ([11]; alone, with grapefruit juice, or with RTV, healthy participants): well‐tolerated | SAEs, deaths, high-grade AEs ([11]; during the trial): No SAEs, deaths, or AEs of high‐grade severity | clinical laboratory evaluations, vital signs, ECG ([11]; except isolated AE of mildly increased white blood cell count in one participant): no clinically relevant changes | AEs rated grade 1 of all AEs ([11]; occurring in 5 [29.4%] participants): 13/14 | AUC ratio day 12 to day 1 ([12]; declining over dose range 10-600 mg (TMDD effect)): 4.86 to 1.14 | fractional contribution of renal excretion to elimination ([12]; humans): about 1.8% | observed AUCtau [13]: 916 ng·h/mL | observed Cmax [13]: 334 ng/mL | excretion of unchanged remibrutinib into the bile [14]: 0.4 % of the dose
